Each compound was assayed on Trypanosoma brucei brucei (assay: Antitrypanosomal activity against Trypanosoma brucei brucei 427 after 48 hrs by alamar blue assay). Conditions: not given.
Type: functional, organism-based

| SMILES | EC50 |
| --- | --- |
| O=C(/C=C/c1ccc(OC(=O)c2ccccc2)cc1)CC(=O)/C=C/c1ccc(OC(=O)c2ccccc2)cc1 | ND(Insoluble) |
| COc1cc(/C=C/C(=O)CC(=O)/C=C/c2ccc(OC(=O)c3ccccc3)c(OC)c2)ccc1OC(=O)c1ccccc1 | ND(Insoluble) |
| COc1cc(/C=C/C(=O)CC(=O)/C=C/c2ccc(OC(=O)c3ccccc3)cc2)ccc1OC(=O)c1ccccc1 | ND(Insoluble) |

Same assay, conditions: Trypanosoma brucei, 427, 48 h; read-out: EC50

| SMILES | EC50 [µM] |
| --- | --- |
| COc1cc(/C=C/C(=O)CC(=O)/C=C/c2ccc(O)cc2)ccc1OC(=O)c1ccccc1 | 1.2 |
| COc1cc(CCCCC(=O)CCc2ccc(O)c(OC)c2)ccc1O | 32 |
| COc1cc(/C=C/C=C/C(=O)CCc2ccc(O)c(OC)c2)ccc1O | 4.1 |
| COc1ccc(/C=C/C(=O)CC(=O)/C=C/c2ccc(O)c(OC)c2)cc1 | 1.7 |
| COc1cc(/C=C/C=C/C(=O)/C=C/c2ccc(O)c(OC)c2)ccc1O | 1.1 |
| COc1cc(/C=C/C(=O)CC(=O)/C=C/c2ccc(OCC=C(C)C)c(OC)c2)ccc1O | 1.4 |
| COc1cc(CCC(O)CC(O)CCc2ccc(O)c(OC)c2)ccc1O (centres undefined) [OCTAHYDROCURCUMIN] | 78 |
| COc1ccc(/C=C/C(=O)CC(=O)/C=C/c2ccc(OC)c(OC)c2)cc1 | 1.6 |
| O=C(/C=C/c1ccc(O)cc1)CC(=O)/C=C/c1ccc(O)cc1 [BISDEMETHOXYCURCUMIN] | 7.7 |
| COc1ccc(/C=C/C(=O)CC(=O)/C=C/c2ccc(O)cc2)cc1 | 8.9 |
| COc1cc(/C=C/C(O)=C/C(=O)/C=C/c2ccc(O)cc2)ccc1O [DEMETHOXYCURCUMIN] | 4.6 |
| O=C(CCc1ccc(O)cc1)CC(=O)CCc1ccc(O)cc1 [LETESTUIANIN C] | 2.5 |
| COc1cc(/C=C/C(=O)CC(=O)/C=C/c2ccc(OC(C)=O)c(OC)c2)ccc1OC(C)=O | 1.6 |

Each compound was assayed on Leishmania mexicana (assay: Antileishmanial activity against Leishmania mexicana MNYC/BZ/62/M379 amastigotes after 48 hrs by alamar blue assay). Conditions: not given.
Type: functional, organism-based
Method in brief: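 Axenic L. mexicana MNYC/BZ/62/M379 amastigotes kept at 33 °C under CO2 in Schneider's Drosophila medium with 20% FBS and 0.3% gentamycin. Alamar Blue fluorescence read-out.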

| SMILES | EC50 |
| --- | --- |
| O=C(/C=C/c1ccc(OC(=O)c2ccccc2)cc1)CC(=O)/C=C/c1ccc(OC(=O)c2ccccc2)cc1 | ND(Insoluble) |
| COc1cc(/C=C/C(=O)CC(=O)/C=C/c2ccc(OC(=O)c3ccccc3)c(OC)c2)ccc1OC(=O)c1ccccc1 | ND(Insoluble) |
| COc1cc(/C=C/C(=O)CC(=O)/C=C/c2ccc(OC(=O)c3ccccc3)cc2)ccc1OC(=O)c1ccccc1 | ND(Insoluble) |

Same assay, conditions: Leishmania mexicana, MNYC/BZ/62/M379, 48 h; read-out: EC50

| SMILES | EC50 [µM] |
| --- | --- |
| COc1cc(/C=C/C(=O)CC(=O)/C=C/c2ccc(O)cc2)ccc1OC(=O)c1ccccc1 | > 100 |
| COc1cc(CCCCC(=O)CCc2ccc(O)c(OC)c2)ccc1O | > 50 |
| COc1cc(/C=C/C=C/C(=O)CCc2ccc(O)c(OC)c2)ccc1O | 22 |
| COc1ccc(/C=C/C(=O)CC(=O)/C=C/c2ccc(O)c(OC)c2)cc1 | 38 |
| COc1cc(/C=C/C=C/C(=O)/C=C/c2ccc(O)c(OC)c2)ccc1O | 4.8 |
| COc1cc(/C=C/C(=O)CC(=O)/C=C/c2ccc(OCC=C(C)C)c(OC)c2)ccc1O | 21 |
| COc1cc(CCC(O)CC(O)CCc2ccc(O)c(OC)c2)ccc1O (centres undefined) [OCTAHYDROCURCUMIN] | > 100 |
| COc1ccc(/C=C/C(=O)CC(=O)/C=C/c2ccc(OC)c(OC)c2)cc1 | 61 |
| O=C(/C=C/c1ccc(O)cc1)CC(=O)/C=C/c1ccc(O)cc1 [BISDEMETHOXYCURCUMIN] | 63 |
| COc1ccc(/C=C/C(=O)CC(=O)/C=C/c2ccc(O)cc2)cc1 | 32 |
| COc1cc(/C=C/C(O)=C/C(=O)/C=C/c2ccc(O)cc2)ccc1O [DEMETHOXYCURCUMIN] | 37 |
| O=C(CCc1ccc(O)cc1)CC(=O)CCc1ccc(O)cc1 [LETESTUIANIN C] | 64 |
| COc1cc(/C=C/C(=O)CC(=O)/C=C/c2ccc(OC(C)=O)c(OC)c2)ccc1OC(C)=O | 34 |

What follows are compounds tested on Trypanosoma brucei brucei (assay: Antitrypanosomal activity against diminazene-resistant Trypanosoma brucei brucei deltaTbat1-KO after 48 hrs by alamar blue assay). Conditions: not given.
Type: functional, organism-based

| SMILES | EC50 [µM] |
| --- | --- |
| COc1cc(/C=C/C(=O)CC(=O)/C=C/c2ccc(O)cc2)ccc1OC(=O)c1ccccc1 | 1.6 |
| COc1cc(CCCCC(=O)CCc2ccc(O)c(OC)c2)ccc1O | 28 |
| COc1cc(/C=C/C=C/C(=O)CCc2ccc(O)c(OC)c2)ccc1O | 9.7 |
| COc1ccc(/C=C/C(=O)CC(=O)/C=C/c2ccc(O)c(OC)c2)cc1 | 2 |
| COc1cc(/C=C/C=C/C(=O)/C=C/c2ccc(O)c(OC)c2)ccc1O | 1.4 |
| COc1cc(/C=C/C(=O)CC(=O)/C=C/c2ccc(OCC=C(C)C)c(OC)c2)ccc1O | 1.7 |
| COc1cc(CCC(O)CC(O)CCc2ccc(O)c(OC)c2)ccc1O (centres undefined) [OCTAHYDROCURCUMIN] | 61 |
| COc1ccc(/C=C/C(=O)CC(=O)/C=C/c2ccc(OC)c(OC)c2)cc1 | 1.9 |
| O=C(/C=C/c1ccc(O)cc1)CC(=O)/C=C/c1ccc(O)cc1 [BISDEMETHOXYCURCUMIN] | 9.5 |
| COc1ccc(/C=C/C(=O)CC(=O)/C=C/c2ccc(O)cc2)cc1 | 8.8 |
| COc1cc(/C=C/C(O)=C/C(=O)/C=C/c2ccc(O)cc2)ccc1O [DEMETHOXYCURCUMIN] | 5.9 |
| O=C(CCc1ccc(O)cc1)CC(=O)CCc1ccc(O)cc1 [LETESTUIANIN C] | 4 |
| COc1cc(/C=C/C(=O)CC(=O)/C=C/c2ccc(OC(C)=O)c(OC)c2)ccc1OC(C)=O | 2.2 |

Each compound was assayed on Trypanosoma brucei brucei (assay: Antitrypanosomal activity against multidrug-resistant Trypanosoma brucei brucei B48 after 48 hrs by alamar blue assay). Conditions: B48, 48 h.
Type: functional, organism-based

| SMILES | EC50 [µM] |
| --- | --- |
| COc1cc(/C=C/C(=O)CC(=O)/C=C/c2ccc(O)cc2)ccc1OC(=O)c1ccccc1 | 4.7 |
| COc1cc(CCCCC(=O)CCc2ccc(O)c(OC)c2)ccc1O | 27 |
| COc1cc(/C=C/C=C/C(=O)CCc2ccc(O)c(OC)c2)ccc1O | 2.2 |
| COc1ccc(/C=C/C(=O)CC(=O)/C=C/c2ccc(O)c(OC)c2)cc1 | 2.1 |
| COc1cc(/C=C/C=C/C(=O)/C=C/c2ccc(O)c(OC)c2)ccc1O | 0.58 |
| COc1cc(/C=C/C(=O)CC(=O)/C=C/c2ccc(OCC=C(C)C)c(OC)c2)ccc1O | 2 |
| COc1cc(CCC(O)CC(O)CCc2ccc(O)c(OC)c2)ccc1O (centres undefined) [OCTAHYDROCURCUMIN] | > 100 |
| COc1ccc(/C=C/C(=O)CC(=O)/C=C/c2ccc(OC)c(OC)c2)cc1 | 1.9 |
| O=C(/C=C/c1ccc(O)cc1)CC(=O)/C=C/c1ccc(O)cc1 [BISDEMETHOXYCURCUMIN] | 4.5 |
| COc1ccc(/C=C/C(=O)CC(=O)/C=C/c2ccc(O)cc2)cc1 | 2.9 |
| COc1cc(/C=C/C(O)=C/C(=O)/C=C/c2ccc(O)cc2)ccc1O [DEMETHOXYCURCUMIN] | 2.2 |
| O=C(CCc1ccc(O)cc1)CC(=O)CCc1ccc(O)cc1 [LETESTUIANIN C] | 5.1 |
| COc1cc(/C=C/C(=O)CC(=O)/C=C/c2ccc(OC(C)=O)c(OC)c2)ccc1OC(C)=O | 1.2 |

These compounds were tested on HEK293 (assay: Cytotoxicity against HEK293 cells after 16 hrs by alamar blue assay). Conditions: Homo sapiens, HEK293, 16 h; read-out: EC50.
Type: cell-based, Homo sapiens
Method in brief: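 HEK293T cells grown in DMEM-based medium with 10% newborn bovine serum at 37 °C, 5% CO2. Doubling dilutions of compound added for 16 h, then resazurin added. Fluorescence read at emission 590 nm after a further 24 h.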

| SMILES | EC50 [µM] |
| --- | --- |
| COc1cc(/C=C/C(=O)CC(=O)/C=C/c2ccc(O)cc2)ccc1OC(=O)c1ccccc1 | 370 |
| COc1cc(CCCCC(=O)CCc2ccc(O)c(OC)c2)ccc1O | 140 |
| COc1cc(/C=C/C=C/C(=O)CCc2ccc(O)c(OC)c2)ccc1O | 76 |
| COc1ccc(/C=C/C(=O)CC(=O)/C=C/c2ccc(O)c(OC)c2)cc1 | 79 |
| COc1cc(/C=C/C=C/C(=O)/C=C/c2ccc(O)c(OC)c2)ccc1O | 22 |
| COc1cc(/C=C/C(=O)CC(=O)/C=C/c2ccc(OCC=C(C)C)c(OC)c2)ccc1O | > 500 |
| COc1ccc(/C=C/C(=O)CC(=O)/C=C/c2ccc(OC)c(OC)c2)cc1 | 690 |
| O=C(/C=C/c1ccc(O)cc1)CC(=O)/C=C/c1ccc(O)cc1 [BISDEMETHOXYCURCUMIN] | 200 |
| COc1ccc(/C=C/C(=O)CC(=O)/C=C/c2ccc(O)cc2)cc1 | 400 |
| COc1cc(/C=C/C(O)=C/C(=O)/C=C/c2ccc(O)cc2)ccc1O [DEMETHOXYCURCUMIN] | 40 |
| O=C(CCc1ccc(O)cc1)CC(=O)CCc1ccc(O)cc1 [LETESTUIANIN C] | 350 |
| COc1cc(/C=C/C(=O)CC(=O)/C=C/c2ccc(OC(C)=O)c(OC)c2)ccc1OC(C)=O | 80 |

Same assay, conditions: hek293

| SMILES | EC50 |
| --- | --- |
| O=C(/C=C/c1ccc(OC(=O)c2ccccc2)cc1)CC(=O)/C=C/c1ccc(OC(=O)c2ccccc2)cc1 | ND(Insoluble) |
| COc1cc(/C=C/C(=O)CC(=O)/C=C/c2ccc(OC(=O)c3ccccc3)c(OC)c2)ccc1OC(=O)c1ccccc1 | ND(Insoluble) |
| COc1cc(/C=C/C(=O)CC(=O)/C=C/c2ccc(OC(=O)c3ccccc3)cc2)ccc1OC(=O)c1ccccc1 | ND(Insoluble) |

What follows are compounds tested on Leishmania major (assay: Antileishmanial activity against Leishmania major Friedlin promastigotes after 48 hrs by alamar blue assay). Conditions: not given.
Type: functional, organism-based
Method in brief: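 L. major Friedlin promastigotes grown in HOMEM with 10% FBS at 25 °C. Alamar Blue fluorescence assay in 96-well plates. 3–6 independent experiments unless noted.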

| SMILES | EC50 |
| --- | --- |
| O=C(/C=C/c1ccc(OC(=O)c2ccccc2)cc1)CC(=O)/C=C/c1ccc(OC(=O)c2ccccc2)cc1 | ND(Insoluble) |
| COc1cc(/C=C/C(=O)CC(=O)/C=C/c2ccc(OC(=O)c3ccccc3)c(OC)c2)ccc1OC(=O)c1ccccc1 | ND(Insoluble) |
| COc1cc(/C=C/C(=O)CC(=O)/C=C/c2ccc(OC(=O)c3ccccc3)cc2)ccc1OC(=O)c1ccccc1 | ND(Insoluble) |

Same assay, conditions: Leishmania major, Friedlin, 48 h; read-out: EC50

| SMILES | EC50 [µM] |
| --- | --- |
| COc1cc(/C=C/C(=O)CC(=O)/C=C/c2ccc(O)cc2)ccc1OC(=O)c1ccccc1 | 42 |
| COc1cc(CCCCC(=O)CCc2ccc(O)c(OC)c2)ccc1O | 37 |
| COc1cc(/C=C/C=C/C(=O)CCc2ccc(O)c(OC)c2)ccc1O | 30 |
| COc1ccc(/C=C/C(=O)CC(=O)/C=C/c2ccc(O)c(OC)c2)cc1 | 23 |
| COc1cc(/C=C/C=C/C(=O)/C=C/c2ccc(O)c(OC)c2)ccc1O | 7.4 |
| COc1cc(/C=C/C(=O)CC(=O)/C=C/c2ccc(OCC=C(C)C)c(OC)c2)ccc1O | 7.6 |
| COc1cc(CCC(O)CC(O)CCc2ccc(O)c(OC)c2)ccc1O (centres undefined) [OCTAHYDROCURCUMIN] | > 100 |
| COc1ccc(/C=C/C(=O)CC(=O)/C=C/c2ccc(OC)c(OC)c2)cc1 | 23 |
| O=C(/C=C/c1ccc(O)cc1)CC(=O)/C=C/c1ccc(O)cc1 [BISDEMETHOXYCURCUMIN] | 72 |
| COc1ccc(/C=C/C(=O)CC(=O)/C=C/c2ccc(O)cc2)cc1 | 87 |
| COc1cc(/C=C/C(O)=C/C(=O)/C=C/c2ccc(O)cc2)ccc1O [DEMETHOXYCURCUMIN] | 37 |
| O=C(CCc1ccc(O)cc1)CC(=O)CCc1ccc(O)cc1 [LETESTUIANIN C] | 80 |
| COc1cc(/C=C/C(=O)CC(=O)/C=C/c2ccc(OC(C)=O)c(OC)c2)ccc1OC(C)=O | 73 |

Source: ChEMBL document CHEMBL1154833, “Curcuminoid analogs with potent activity against Trypanosoma and Leishmania species” (Eur J Med Chem, 2010)
